ChEMBL document CHEMBL3244045, “2-cyano-1,3-dicarbonyl compounds with antiallergic activity” (1977)

Experiments:
Type in all cases: functional
Rattus norvegicus [1] = experiment: Antiallergic activity in sc dosed Wistar rat assessed as time between compound administration and ovalbumin challenge to give maximum activity by passive cutaneous anaphylaxis assay
Rattus norvegicus [2] = experiment: Antiallergic activity in sc dosed Wistar rat assessed as inhibition of ovalbumin-mediated passive cutaneous anaphylaxis by measuring wheal formation at Tmax
Method in brief: (§1)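 Rat PCA: serum with heat-labile homocytotropic antibody raised in rats to crystallized ovalbumin, Bordetella pertussis vaccine adjuvant; PCA per Ovary–Bier method as modified by Goose and Blair. Test agents as sodium salts, dissolved in pH 7.2 buffer or suspended in 1% methylcellulose by solubility. ED50 from inhibition/log dose line, 95% confidence limits, slope and animal numbers given.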

Rattus norvegicus [3] = experiment: Antiallergic activity in po dosed Wistar rat assessed as inhibition of ovalbumin-mediated passive cutaneous anaphylaxis by measuring wheal formation administered 15 to 20 mins prior to ovalbumin challenge; method in brief: as §1

| SMILES | Time (Rattus norvegicus [1]) [min] | ED50 (Rattus norvegicus [2]) [µmol/kg] | ED50 (Rattus norvegicus [3]) [µmol/kg] |
| --- | --- | --- | --- |
| Cc1cccc2c1C(=O)[C-](C#N)C2=O.[Na+] (stereo not given) | 10 | 74 |  |
| Cc1ccc2c([O-])c(C#N)c(=O)oc2c1C.[Na+] | 10 | 26.2 |  |
| Cc1ccc2oc(=O)c(C#N)c([O-])c2c1.[Na+] | 10 | 497 |  |
| CCc1cc2c([O-])c(C#N)c(=O)oc2cc1C.[Na+] | 10 | 10.1 |  |
| N#C[C-]1C(=O)c2ccncc2C1=O.[Na+] (stereo not given) | 10 | 120 |  |
| CCc1cc2oc(=O)c(C#N)c([O-])c2cc1CC.[Na+] | 10 | 7.6 | 60 |
| O=C([O-])c1cc(=O)c2c(OCC(O)COc3cccc4oc(C(=O)[O-])cc(=O)c34)cccc2o1.[Na+].[Na+] [CROMOLYN SODIUM] | 10 | 13.1 |  |
| CCc1cc2c(cc1CC)C(=O)[C-](C#N)C2=O.[Na+] | 20 | 10.9 | 60 |
| N#Cc1c([O-])c2cc3ccccc3cc2oc1=O.[Na+] | 10 | 211 |  |
| CCc1ccc2c([O-])c(C#N)c(=O)oc2c1.[Na+] | 10 | 23.8 |  |
| N#Cc1c([O-])c2cc3c(cc2oc1=O)CCCC3.[Na+] | 10 | 16.4 |  |
| COc1cccc2c1C(=O)[C-](C#N)C2=O.[Na+] (stereo not given) | 10 | 90.2 |  |
| CCOc1ccc2c([O-])c(C#N)c(=O)oc2c1.[Na+] | 10 | 15.1 |  |
| N#C[C-]1C(=O)c2cccnc2C1=O.[Na+] (stereo not given) | 10 | 90.6 |  |
| Cc1ccc2c([O-])c(C#N)c(=O)oc2c1.[Na+] | 10 | 52.4 |  |
| Cc1cc2c(cc1C)C(=O)[C-](C#N)C2=O.[Na+] | 10 | 16.3 |  |
| N#C[C-]1C(=O)c2ccc(Cl)cc2C1=O.[Na+] (stereo not given) | 10 | 59.7 |  |
| N#Cc1c([O-])c2ccccc2oc1=O.[Na+] | 10 | 39.1 |  |
| N#C[C-]1C(=O)c2cc3ccccc3cc2C1=O.[Na+] | 10 | 13.8 |  |
| Cc1cc2oc(=O)c(C#N)c([O-])c2cc1C.[Na+] | 10 | 15.2 |  |
| Cc1ccc2c(c1)C(=O)[C-](C#N)C2=O.[Na+] (stereo not given) | 10 | 44.1 |  |
| Cc1cccc2c([O-])c(C#N)c(=O)oc12.[Na+] | 10 | 32.8 |  |
| COc1ccc2oc(=O)c(C#N)c([O-])c2c1.[Na+] | 10 | 28.2 |  |
| N#C[C-]1C(=O)c2ccccc2C1=O.[Na+] | 10 | 85.3 |  |
